One test has as its system HT-29. Nature of the test: Cytotoxicity against human HT-29 cells by MTT assay. The format is functional. The settings on record: for EC50: Homo sapiens, HT-29, read-out: ED50 (the source's name). The method, boiled down:
(§1)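 Human solid tumour lines tested at the Purdue Cancer Center cell culture laboratory using a standard MTT viability method, with adriamycin run as the control substance.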
A general note: Tetrazolium assays rely on reduction of a dye to a coloured formazan, in cell work by metabolically active cells.

Test [1] can be described thus: Inhibition of bovine brain tubulin polymerization by turbidity assay. Details: species or system Bos taurus. The method, boiled down:
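Microtubule protein isolated from bovine brain, 1 mg/ml, with 1 mM GTP and graded inhibitor concentrations. Turbidity increase read at 340 nm over 30 min at 37°. Positive control contained MTP plus GTP; negative control contained MTP only.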

Another test has as its system A-431. Nature of the test: Cytotoxicity against human A431 cells by MTT assay. It counts as functional. The settings on record: for EC50: Homo sapiens, A-431, read-out: ED50 (the source's name). In a few lines: as §1
Test [2] is described as follows: Inhibition of bovine brain tubulin polymerization by sedimentation assay. Details: species or system Bos taurus. The method, boiled down: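 Microtubule protein from bovine brain (1 mg/ml) with 1 mM GTP and varying inhibitor levels, incubated 30 min at 37°. Microtubules pelleted at 100,000 g for 5 min. Supernatant protein measured by BCA. Sedimented protein calculated relative to the positive control (MTP+GTP) and negative control (MTP alone).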

Another test relates to A498. The test can be described thus: Cytotoxicity against human A498 cells by MTT assay. The format is functional. Conditions: for EC50: Homo sapiens, A498, read-out: ED50 (the source's name). In a few lines: as §1
In the next test the test system is SK-MEL-5. The test can be described thus: Cytotoxicity against human SK-MEL-5 cells by MTT assay. The format is functional. Conditions: for EC50: Homo sapiens, SK-MEL-5, read-out: ED50 (the source's name). In a few lines: as §1
For a further test, the system named is SK-OV-3. Nature of the test: Cytotoxicity against human SKOV3 cells by MTT assay. It counts as functional. Conditions: for EC50: Homo sapiens, SK-OV-3, read-out: ED50 (the source's name). The method, boiled down:
as §1

A further test deals with MCF7. Nature of the test: Cytotoxicity against human MCF7 cells by MTT assay. It counts as functional. The settings on record: for EC50: Homo sapiens, MCF7, read-out: ED50 (the source's name). In a few lines: as §1
Another test has as its system A549. Nature of the test: Cytotoxicity against human A549 cells by MTT assay. The settings on record: for EC50: Homo sapiens, A549, read-out: ED50 (the source's name). It counts as functional. The method, boiled down: as §1
In another test the test system is PC-3. Nature of the test: Cytotoxicity against human PC3 cells by MTT assay. The format is functional. The settings on record: for EC50: Homo sapiens, PC-3, read-out: ED50 (the source's name). In a few lines: as §1

Structures are written as SMILES. Values after ≈ are worked out from the molar mass of the structure shown.

A word on the IC50: it is the midpoint of a concentration-inhibition curve. A higher IC50 goes with a need for much substance. `COc1cc(-c2c3c(cc4cc5c(cc24)OCO5)COC3=O)cc2c1OCO2`: the EC50 is 0.29 µg/mL (≈ 0.767 µM) in the test on HT-29; 0.18 µg/mL (≈ 0.476 µM) with A-431; 0.078 µg/mL (≈ 0.206 µM) in the test with A498; 0.0035 µg/mL (≈ 0.00925 µM) with SK-MEL-5; 0.0067 µg/mL (≈ 0.0177 µM) in the test with SK-OV-3; 9.7 µg/mL (≈ 25.6 µM) with MCF7. For the same compound, the EC50 came to 0.049 µg/mL (≈ 0.13 µM) in the test with A549 and 0.15 µg/mL (≈ 0.396 µM) in the test with PC-3. Besides, the results for the IC50 in test [1] and in [2] were 5000 nM and 20000 nM, respectively.
Regarding `COc1cc([C@@H]2c3cc4c(cc3C[C@H]3COC(=O)[C@H]32)OCO4)cc2c1OCO2`, the EC50 in the test with HT-29 was 0.1 µg/mL (≈ 0.262 µM); in the test on A-431 it was 0.96 µg/mL (≈ 2.51 µM); in the test with A498, 0.76 µg/mL (≈ 1.99 µM); in the test with SK-MEL-5, 0.77 µg/mL (≈ 2.01 µM); in the test with SK-OV-3, 0.832 µg/mL (≈ 2.18 µM); in the test on MCF7 it was 4.1 µg/mL (≈ 10.7 µM). Further, the EC50 in the test with A549 was determined as 0.46 µg/mL (≈ 1.2 µM); with PC-3, 3.1 µg/mL (≈ 8.11 µM). Also, the IC50 in test [1] amounted to 40000 nM; in test [2], 45000 nM.
For the compound `COc1cc([C@@H]2c3cc4c(cc3C[C@H]3COC(=O)[C@@H]32)OCO4)cc2c1OCO2` [AUSTROBAILIGNAN 1], the ED50 in the test on HT-29 came to 3.7 ×10⁻⁶ ug/ml; in the test with A-431, 3.6 ×10⁻⁶ ug/ml; in the test on A498, 3.2 ×10⁻⁶ ug/ml; with SK-MEL-5, 3 ×10⁻⁷ ug/ml; in the test with SK-OV-3 it was 2.7 ×10⁻⁶ ug/ml; in the test with MCF7, 5.2 ×10⁻⁵ ug/ml. Besides, the ED50 in the test on A549 was determined as 3.9 ×10⁻⁶ ug/ml; in the test with PC-3, 3.3 ×10⁻⁶ ug/ml. For the same compound, the results for the IC50 in [1] and in test [2] were 800 nM and 1000 nM, respectively.
For the compound `COc1cccc2c1C(=O)c1c(O)c3c(c(O)c1C2=O)C[C@@](O)(C(=O)CO)C[C@@H]3O[C@H]1C[C@H](N)[C@H](O)[C@H](C)O1` [DOXORUBICIN], the ED50 was determined as 5.6 ×10⁻⁴ ug/ml in the test on HT-29, 2.8 ×10⁻⁴ ug/ml in the test on SK-MEL-5 and 3.1 ×10⁻⁴ ug/ml with A549. Besides, the EC50 with A-431 was found to be 0.012 µg/mL (≈ 0.0221 µM); in the test with A498 it was 0.0032 µg/mL (≈ 0.00589 µM); in the test with SK-OV-3, 0.0025 µg/mL (≈ 0.0046 µM); with MCF7, 0.02 µg/mL (≈ 0.0368 µM); with PC-3, 0.01 µg/mL (≈ 0.0184 µM).
With `COc1cc([C@@H]2c3cc4c(cc3[C@H](O)[C@H]3COC(=O)[C@H]23)OCO4)cc(OC)c1OC` [PODOFILOX], the ED50 stood at 4.7 ×10⁻⁸ ug/ml in the test on HT-29; 1.1 ×10⁻⁶ ug/ml in the test on A-431; 3.4 ×10⁻⁷ ug/ml in the test on A498; 4.1 ×10⁻⁸ ug/ml with SK-MEL-5; 4.2 ×10⁻⁵ ug/ml with SK-OV-3; 1.1 ×10⁻⁶ ug/ml in the test with MCF7. Further, the results for the ED50 in the test with A549 and with PC-3 were 7.7 ×10⁻⁸ ug/ml and 1.2 ×10⁻⁷ ug/ml, respectively. Moreover, the IC50 in test [1] was 600 nM; in test [2] it was 1000 nM.

Values taken from ChEMBL document CHEMBL1150073, “Cytotoxic cyclolignans from Koelreuteria henryi” (J Nat Prod, 1994).
